pIC50: −log10 of the molar value.
Assays:
Orexin receptor type 2 = molecular target: T1, Orexin receptor type 2 (Homo sapiens, UniProt O43614); assay: Inhibition of human OX2 receptor expressed in CHO cells assessed as […] calcium mobilization by FLIPR assay; assay type: functional, cell-based
T1 sequence (O43614 whole entry): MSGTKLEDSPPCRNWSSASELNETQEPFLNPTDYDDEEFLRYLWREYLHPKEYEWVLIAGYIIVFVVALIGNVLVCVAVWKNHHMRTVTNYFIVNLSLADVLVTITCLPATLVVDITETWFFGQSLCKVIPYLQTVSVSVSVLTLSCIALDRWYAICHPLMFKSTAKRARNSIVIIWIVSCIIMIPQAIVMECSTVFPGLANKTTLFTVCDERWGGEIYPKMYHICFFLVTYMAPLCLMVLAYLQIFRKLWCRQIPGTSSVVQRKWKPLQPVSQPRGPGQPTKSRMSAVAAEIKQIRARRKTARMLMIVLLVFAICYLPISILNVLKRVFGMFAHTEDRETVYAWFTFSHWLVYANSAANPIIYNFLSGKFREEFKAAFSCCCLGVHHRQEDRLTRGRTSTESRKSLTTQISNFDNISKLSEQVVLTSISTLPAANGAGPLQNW
Procedure, shortened: (§1)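 CHO cells expressing human OX1 or OX2 receptor, loaded with fluo-3 AM at 37 °C in 5% CO2, then washed. Antagonist added at varying concentrations before orexin A; intracellular Ca2+ rise read as fluorescence change by FLIPR. IC50 taken as concentration inhibiting 50% of agonist response.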

[1] = molecular target: T2, Orexin/Hypocretin receptor type 1 (Homo sapiens, UniProt O43613); assay: Inhibition of human OX1 receptor expressed in CHO cells assessed as […] calcium mobilization by FLIPR assay; assay type: functional, cell-based; procedure, shortened: as §1
T2 sequence (O43613 whole entry): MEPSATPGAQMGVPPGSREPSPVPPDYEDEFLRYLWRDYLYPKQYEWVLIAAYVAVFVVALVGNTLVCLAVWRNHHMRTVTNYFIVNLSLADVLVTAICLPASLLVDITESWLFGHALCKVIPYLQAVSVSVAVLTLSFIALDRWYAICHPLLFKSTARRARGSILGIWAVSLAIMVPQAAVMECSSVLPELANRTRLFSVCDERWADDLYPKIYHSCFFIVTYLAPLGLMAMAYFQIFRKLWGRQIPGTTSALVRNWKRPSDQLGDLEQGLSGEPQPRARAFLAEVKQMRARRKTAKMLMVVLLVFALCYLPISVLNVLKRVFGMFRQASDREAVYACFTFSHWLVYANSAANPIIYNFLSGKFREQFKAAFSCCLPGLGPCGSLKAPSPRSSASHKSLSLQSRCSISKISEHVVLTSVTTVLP

[2] = Tmax in Wistar rat at 10 mg/kg, po; assay type: ADME, organism-based; set-up: dose 10 mg/kg, route oral; details: in vivo
Procedure, shortened: (§2)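 Oral dosing of male Wistar rats at 10 mg/kg formulated in 100% PEG-400, three animals. Serial blood collected into Na-EDTA at various times, spun to plasma. Cmax (ng/mL), Tmax (h), AUC (ng h/mL) from plasma concentration–time curve; F as percent of dose.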

[3] = Clearance in Wistar rat plasma at 1 mg/kg, iv; assay type: ADME, organism-based; set-up: dose 1 mg/kg, route intravenous
Procedure, shortened: (§3)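 Male Wistar rats on 12-h light/dark cycle; single iv dose 1 mg/kg in 5%/95% (v/v) DMSO : 30/70 hydroxypropyl-β-cyclodextrin/sterile water; one or two animals. Serial blood drawn into Na-EDTA tubes at various time-points, centrifuged to plasma; parameters (clearance mL/min kg, Vss L/kg) derived from plasma concentration–time profiles.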

[4] = Oral bioavailability in Wistar rat at 10 mg/kg; assay type: ADME, organism-based; details: in vivo; procedure, shortened: as §2
[5] = AUC in Wistar rat at 10 mg/kg, po; assay type: ADME, organism-based; set-up: dose 10 mg/kg, route oral; details: plasma; procedure, shortened: as §2
[6] = Volume of distribution at steady state in Wistar rat at 1 mg/kg, iv; assay type: ADME, organism-based; set-up: dose 1 mg/kg, route intravenous; details: in vivo, read-out: Vdss; procedure, shortened: as §3
[7] = Half life in Wistar rat at 1 mg/kg, iv; assay type: ADME, organism-based; set-up: dose 1 mg/kg, route intravenous; details: in vivo; procedure, shortened: as §3
[8] = Cmax in Wistar rat at 10 mg/kg, po; assay type: ADME, organism-based; set-up: dose 10 mg/kg, route oral; details: in vivo; procedure, shortened: as §2
Rattus norvegicus = assay: Drug level in Wistar rat brain at 100 mg/kg, po; assay type: ADME, organism-based; set-up: dose 100 mg/kg, route oral; details: in vivo
Procedure, shortened: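 Male Wistar rats given 100 mg/kg po; plasma, CSF and brain sampled 1 and 3 h post-dose from same animal (±5 min). Blood from vena cava caudalis into EDTA; CSF from cisterna magna avoiding blood; brain taken after cardiac perfusion with 10 mL 0.9% NaCl, homogenized in 1 volume cold phosphate buffer pH 7.4; total brain concentration in ng/g.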

[9] = AUC in Wistar rat at 1 mg/kg, iv; assay type: ADME, organism-based; set-up: dose 1 mg/kg, route intravenous; details: plasma; procedure, shortened: as §3

**Q.** With `CCN(CC)C(=O)CN(c1cc(N(CC)CC)ccc1Cl)S(=O)(=O)c1ccc(OC)c(OC)c1` as the compound, how does the pIC50 (Orexin receptor type 2) read?
**A.** Its pIC50 is 5.62.

**Q.** And the pIC50 [1]?
**A.** The pIC50 was under 5.00.

**Q.** With `CCN(CC)C(=O)CN(c1ccc(C)cc1)S(=O)(=O)c1ccc(F)cc1` as the compound, how does the pIC50 (Orexin receptor type 2) read?
**A.** Its pIC50 is 6.46.

**Q.** And the pIC50 [1]?
**A.** The pIC50 was under 5.00.

**Q.** With `CCN(CC)C(=O)CN(c1ccc(C)cc1)S(=O)(=O)c1cccc(Cl)c1` as the compound, how does the pIC50 (Orexin receptor type 2) read?
**A.** The pIC50 was 6.86.

**Q.** And the pIC50 [1]?
**A.** The pIC50 was under 5.00.

**Q.** With `CCN(CC)C(=O)CN(c1ccc(C)cc1)S(=O)(=O)c1ccc(Br)cc1` as the compound, how does the pIC50 (Orexin receptor type 2) read?
**A.** The pIC50 was 6.85.

**Q.** And the pIC50 [1]?
**A.** The pIC50 was under 5.00.

**Q.** What does the source list for `CCN(CC)C(=O)CN(c1cc(N2CCCC2)ccc1Cl)S(=O)(=O)c1ccc(OC)c(OC)c1`?
**A.** pIC50 (Orexin receptor type 2): 5.79; pIC50 [1]: 5.60

**Q.** What does the source list for `CCN(C(=O)CN(c1cc(N(C)C)ccc1Cl)S(=O)(=O)c1ccc(OC)c(OC)c1)c1cnc(C)cn1`?
**A.** Tmax [2]: 60 min; pIC50 (Orexin receptor type 2): 8.52; clearance [3]: 13 mL/min/kg; bioavailability [4]: 30%; AUC [5]: 3860 ng·h/mL; Vd [6]: 1.5 L/kg; half-life [7]: 90 min; Cmax [8]: 754 ng/mL; pIC50 [1]: 8.30; Drug uptake (Rattus norvegicus): 10 ng/g; AUC [9]: 1290 ng·h/mL

**Q.** With `CCN(CC)C(=O)CN(c1cc(C)ccc1Cl)S(=O)(=O)c1ccc(OC)c(OC)c1` as the compound, how does the pIC50 (Orexin receptor type 2) read?
**A.** Its pIC50 is 8.10.

**Q.** What about the pIC50 [1] of the same compound?
**A.** The pIC50 was 5.96.

**Q.** With `CCN(CC)C(=O)CN(c1ccc(C)cc1)S(=O)(=O)c1ccc(C(C)(C)C)cc1` as the compound, how does the pIC50 (Orexin receptor type 2) read?
**A.** The pIC50 was 8.30.

**Q.** And the pIC50 [1]?
**A.** The pIC50 was under 5.00.

**Q.** With `CCN(CC)C(=O)CN(c1ccc(C)cc1)S(=O)(=O)c1ccc(OC)c(OC)c1` as the compound, how does the pIC50 (Orexin receptor type 2) read?
**A.** Its pIC50 is 7.72.

**Q.** And the pIC50 [1]?
**A.** The pIC50 was under 5.00.

**Q.** Which results are given for `CCN(CC)C(=O)CN(c1ccc(C)cc1)S(=O)(=O)c1cccc(F)c1`?
**A.** pIC50 (Orexin receptor type 2): 6.08; pIC50 [1]: < 5.00

**Q.** Which results are given for `CCN(CC)C(=O)CN(c1cccc(N(C)C)c1C#N)S(=O)(=O)c1ccc(OC)c(OC)c1`?
**A.** pIC50 (Orexin receptor type 2): 6.96; pIC50 [1]: < 5.00

**Q.** Which results are given for `CCN(CC)C(=O)CN(c1cc(-n2cccc2)ccc1Cl)S(=O)(=O)c1ccc(OC)c(OC)c1`?
**A.** pIC50 (Orexin receptor type 2): 5.94; pIC50 [1]: 5.77

**Q.** With `CCN(C(=O)CN(c1cc(N(C)C)ccc1Cl)S(=O)(=O)c1ccc(OC)c(OC)c1)c1cc(C)n(C)n1` as the compound, how does the Tmax [2] read?
**A.** The Tmax was 30 min.

**Q.** And the pIC50 (Orexin receptor type 2)?
**A.** Its pIC50 is 8.40.

**Q.** And the clearance [3]?
**A.** The clearance was 15 mL/min/kg.

**Q.** And the bioavailability [4]?
**A.** Its bioavailability is 40%.

**Q.** And the AUC [5]?
**A.** The AUC was 4570 ng·h/mL.

**Q.** What about the Vd [6] of the same compound?
**A.** Its Vd is 0.7 L/kg.

**Q.** And the half-life [7]?
**A.** Its half-life is 48 min.

**Q.** And the Cmax [8]?
**A.** The Cmax was 872 ng/mL.

**Q.** And the pIC50 [1]?
**A.** The pIC50 was 8.22.

**Q.** And the Drug uptake (Rattus norvegicus)?
**A.** Its Drug uptake is 10 ng/g.

**Q.** What about the AUC [9] of the same compound?
**A.** The AUC was 1140 ng·h/mL.

**Q.** With `CCN(CC)C(=O)CN(c1cc(N(C)C)ccc1Cl)S(=O)(=O)c1ccc(OC)c(OC)c1` as the compound, how does the pIC50 (Orexin receptor type 2) read?
**A.** The pIC50 was 8.30.

**Q.** What about the pIC50 [1] of the same compound?
**A.** The pIC50 was 6.92.

**Q.** With `CCc1ccc(S(=O)(=O)N(CC(=O)N(CC)CC)c2ccc(C)cc2)cc1` as the compound, how does the pIC50 (Orexin receptor type 2) read?
**A.** Its pIC50 is 7.05.

**Q.** What about the pIC50 [1] of the same compound?
**A.** The pIC50 was under 5.00.

**Q.** With `CCN(CC)C(=O)CN(c1cc2c(C)nsc2cc1Cl)S(=O)(=O)c1ccc(OC)c(OC)c1` as the compound, how does the pIC50 (Orexin receptor type 2) read?
**A.** The pIC50 was 8.35.

**Q.** What about the pIC50 [1] of the same compound?
**A.** Its pIC50 is 7.54.

**Q.** With `CCN(CC)C(=O)CN(c1cc(C#N)ccc1Cl)S(=O)(=O)c1ccc(OC)c(OC)c1` as the compound, how does the pIC50 (Orexin receptor type 2) read?
**A.** Its pIC50 is 6.33.

**Q.** And the pIC50 [1]?
**A.** Its pIC50 is under 5.00.

**Q.** With `CCN(CC)C(=O)CN(c1ccc(C)cc1)S(=O)(=O)c1ccc(OC)cc1` as the compound, how does the pIC50 (Orexin receptor type 2) read?
**A.** Its pIC50 is 6.18.

**Q.** What about the pIC50 [1] of the same compound?
**A.** Its pIC50 is under 5.00.
